Assay results taken from ChEMBL document CHEMBL5550111, “Design, synthesis and biological evaluation of aryloxy thiophosphoramidate triesters of anticancer nucleoside analogues” (Bioorg Med Chem, 2024).

Legend:
[1] = system: HepG2; experiment: Cytotoxicity against human HepG2 cells assessed as maximum inhibition of cell viability upto 198 uM incubated for 72 hrs by MTS assay relative to control; type: functional; details: up to 198 µM
How it was run: (§1)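 Cells seeded at 0.5 to 100 × 10^3 per well the day before drug addition, then exposed to compound for 72 h. MTS added afterwards, with a further 4 h at 37 °C, and absorbance read. Tested in duplicate at 9 serial 3.16-fold dilutions, top concentration 198 μM. MI% is the maximum inhibition of viability across the tested range.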

[2] = system: OVCAR-3; experiment: Cytotoxicity against human OVCAR-3 cells assessed as maximum inhibition of cell viability upto 198 uM incubated for 72 hrs by MTS assay relative to control; type: functional; details: up to 198 µM; how it was run: as §1
[3] = system: MIA PaCa-2; experiment: Cytotoxicity against human MIA PaCa-2 cells assessed as inhibition of cell viability incubated for 72 hrs by MTS assay; type: functional, cell-based; details: MIA PaCa-2, 72 h
How it was run: (§2)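 Cells seeded at 0.5 to 100 × 10^3 per well the day before treatment, then exposed for 72 h to 9 serial concentrations (3.16-fold dilutions, top 198 μM), in duplicate. MTS added for a final 4 h at 37 °C and absorbance read. IC50 is the concentration giving 50% loss of viability. MI% is the maximum inhibition over the tested range.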

[4] = system: SK-MES-1; experiment: Cytotoxicity against human SK-MES-1 cells assessed as maximum inhibition of cell viability upto 198 uM incubated for 72 hrs by MTS assay relative to control; type: functional; details: up to 198 µM; how it was run: as §1
[5] = system: COLO 205; experiment: Cytotoxicity against human COLO 205 cells assessed as maximum inhibition of cell viability upto 198 uM incubated for 72 hrs by MTS assay relative to control; type: functional; details: up to 198 µM; how it was run: as §1
[6] = system: HT-29; experiment: Cytotoxicity against human HT-29 cells assessed as maximum inhibition of cell viability upto 198 uM incubated for 72 hrs by MTS assay relative to control; type: functional; details: up to 198 µM; how it was run: as §1
[7] = system: RPMI-8226; experiment: Cytotoxicity against human RPMI-8226 cells assessed as maximum inhibition of cell viability upto 198 uM incubated for 72 hrs by MTS assay relative to control; type: functional; details: up to 198 µM; how it was run: as §1
[8] = system: HT-29; experiment: Cytotoxicity against human HT-29 cells assessed as inhibition of cell viability incubated for 72 hrs by MTS assay; type: functional, cell-based; details: HT-29, 72 h; how it was run: as §2
[9] = system: NCI-H1975; experiment: Cytotoxicity against human NCI-H1975 cells assessed as inhibition of cell viability incubated for 72 hrs by MTS assay; type: functional, cell-based; details: NCI-H1975, 72 h; how it was run: as §2
[10] = system: RT112/84; experiment: Cytotoxicity against human RT112/84 cells assessed as maximum inhibition of cell viability upto 198 uM incubated for 72 hrs by MTS assay relative to control; type: functional; details: up to 198 µM; how it was run: as §1
[11] = system: NCI-H1975; experiment: Cytotoxicity against human NCI-H1975 cells assessed as maximum inhibition of cell viability upto 198 uM incubated for 72 hrs by MTS assay relative to control; type: functional; details: up to 198 µM; how it was run: as §1
[12] = system: HepG2; experiment: Cytotoxicity against human HepG2 cells assessed as inhibition of cell viability incubated for 72 hrs by MTS assay; type: functional, cell-based; details: HepG2, 72 h; how it was run: as §2
[13] = Prodrug activation assessed as carboxypeptidase Y (unknown origin) mediated (2S)-2-[[[(2R,3S,5R)-[…]-3-hydroxy-tetrahydrofuran-2-yl]methoxy-hydroxy-phosphoryl]amino]propanoic acid formation from intermediate (2S)-2-[[[(2R,3S,5R)-5-(5-fluoro-2,4-dioxo-pyrimidin-1-yl)-3-hydroxy-tetrahydrofuran-2-yl]methoxy-(1-naphthyloxy)phosphinothioyl]amino]propanoic acid at 5 mg measured for 48 hrs by 31P-NMR assay
How it was run: (§3)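 Thiophosphoramidate (5 mg, about 0.008 mmol) dissolved in 150 µL acetone-d6, with 300 µL TRIZMA buffer pH 7.6 added. Enzymatic conversion followed by 31P-NMR.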

[14] = system: RT112/84; experiment: Cytotoxicity against human RT112/84 cells assessed as inhibition of cell viability incubated for 72 hrs by MTS assay; type: functional, cell-based; details: RT112/84, 72 h; how it was run: as §2
[15] = system: COLO 205; experiment: Cytotoxicity against human COLO 205 cells assessed as inhibition of cell viability incubated for 72 hrs by MTS assay; type: functional, cell-based; details: COLO 205, 72 h; how it was run: as §2
[16] = system: RPMI-8226; experiment: Cytotoxicity against human RPMI-8226 cells assessed as inhibition of cell viability incubated for 72 hrs by MTS assay; type: functional, cell-based; details: RPMI-8226, 72 h; how it was run: as §2
[17] = system: SK-MES-1; experiment: Cytotoxicity against human SK-MES-1 cells assessed as inhibition of cell viability incubated for 72 hrs by MTS assay; type: functional, cell-based; details: SK-MES-1, 72 h; how it was run: as §2
[18] = system: OVCAR-3; experiment: Cytotoxicity against human OVCAR-3 cells assessed as inhibition of cell viability incubated for 72 hrs by MTS assay; type: functional, cell-based; details: OVCAR-3, 72 h; how it was run: as §2
[19] = system: MIA PaCa-2; experiment: Cytotoxicity against human MIA PaCa-2 cells assessed as maximum inhibition of cell viability upto 198 uM incubated for 72 hrs by MTS assay relative to control; type: functional; details: up to 198 µM; how it was run: as §1
[20] = Prodrug activation assessed as carboxypeptidase Y (unknown origin) mediated (2S)-2-[[[(2R,3R,5R)-5-(4-amino-2-oxo-pyrimidin-1-yl)-4,4-difluoro-3-hydroxy-tetrahydrofuran-2-yl]methoxy-hydroxy-phosphoryl]amino]propanoic acid formation from intermediate (2S)-2-[[[(2R,3R,5R)-5-(4-amino-2-oxo-pyrimidin-1-yl)-4,4-difluoro-3-hydroxy-tetrahydrofuran-2-yl]methoxy-phenoxy-phosphinothioyl]amino]propanoic acid at 5 mg measured for 48 hrs by 31P-NMR assay; how it was run: as §3
[21] = system: PANC-1; experiment: Cytotoxicity against human PANC-1 cells assessed as inhibition of cell viability incubated for 72 hrs by MTS assay; type: functional, cell-based; details: PANC-1, 72 h; how it was run: as §2
[22] = system: A2780; experiment: Cytotoxicity against human A2780 cells assessed as maximum inhibition of cell viability upto 198 uM incubated for 72 hrs by MTS assay relative to control; type: functional; details: up to 198 µM; how it was run: as §1
[23] = system: PANC-1; experiment: Cytotoxicity against human PANC-1 cells assessed as maximum inhibition of cell viability upto 198 uM incubated for 72 hrs by MTS assay relative to control; type: functional; details: up to 198 µM; how it was run: as §1
[24] = system: MDA-MB-231; experiment: Cytotoxicity against human MDA-MB-231 cells assessed as maximum inhibition of cell viability upto 198 uM incubated for 72 hrs by MTS assay relative to control; type: functional; details: up to 198 µM; how it was run: as §1
[25] = system: PC-3; experiment: Cytotoxicity against human PC-3 cells assessed as maximum inhibition of cell viability upto 198 uM incubated for 72 hrs by MTS assay relative to control; type: functional; details: up to 198 µM; how it was run: as §1
[26] = Prodrug activation assessed as carboxypeptidase Y (unknown origin) mediated intermediate (2S)-2-[[[(2R,3R,5R)-5-(4-amino-2-oxo-pyrimidin-1-yl)-4,4-difluoro-3-hydroxy-tetrahydrofuran-2-yl]methoxy-phenoxy-phosphinothioyl]amino]propanoic acid formation at 5 mg measured after 5 hrs by 31P-NMR assay; set-up: species or system Homo sapiens; how it was run: as §3
[27] = system: MDA-MB-231; experiment: Cytotoxicity against human MDA-MB-231 cells assessed as inhibition of cell viability incubated for 72 hrs by MTS assay; type: functional, cell-based; details: MDA-MB-231, 72 h; how it was run: as §2
[28] = Cytotoxicity against human T24/83 cells assessed as inhibition of cell viability incubated for 72 hrs by MTS assay; type: functional, cell-based; details: T24/83, 72 h; how it was run: as §2
[29] = system: A2780; experiment: Cytotoxicity against human A2780 cells assessed as inhibition of cell viability incubated for 72 hrs by MTS assay; type: functional, cell-based; details: A2780, 72 h; how it was run: as §2
[30] = system: BXPC-3; experiment: Cytotoxicity against human BXPC-3 cells assessed as maximum inhibition of cell viability upto 198 uM incubated for 72 hrs by MTS assay relative to control; type: functional; details: up to 198 µM; how it was run: as §1
[31] = system: PC-3; experiment: Cytotoxicity against human PC-3 cells assessed as inhibition of cell viability incubated for 72 hrs by MTS assay; type: functional, cell-based; details: PC-3, 72 h; how it was run: as §2
[32] = system: BXPC-3; experiment: Cytotoxicity against human BXPC-3 cells assessed as inhibition of cell viability incubated for 72 hrs by MTS assay; type: functional, cell-based; details: BXPC-3, 72 h; how it was run: as §2

Compound: C[C@H](NP(=S)(OC[C@H]1O[C@@H](n2cc(F)c(=O)[nH]c2=O)C[C@@H]1O)Oc1cccc2ccccc12)C(=O)OCc1ccccc1 (stereo partly specified)
- Imax [1]: 100%
- Imax [2]: 100%
- IC50 [3]: 2.69 µM
- Imax [4]: 97%
- Imax [5]: 100%
- Imax [6]: 100%
- Imax [7]: 100%
- IC50 [8]: 2.81 µM
- IC50 [9]: 100 µM
- Imax [10]: 97%
- Imax [11]: 100%
- IC50 [12]: 25.5 µM
- Drug metabolism [13]: Metabolite_Detected
- IC50 [14]: 2.49 µM
- IC50 [15]: 4 µM
- IC50 [16]: 6.63 µM
- IC50 [17]: 2.49 µM
- IC50 [18]: 21.5 µM
- Imax [19]: 100%

Compound: C[C@H](NP(=S)(OC[C@H]1O[C@@H](n2ccc(N)nc2=O)C(F)(F)[C@@H]1O)Oc1ccccc1)C(=O)OCc1ccccc1 (stereo partly specified)
- Imax [1]: 98%
- Imax [2]: 46%
- IC50 [3]: 3.83 µM
- Imax [4]: 94%
- Imax [5]: 97%
- Drug metabolism [20]: Metabolite_Detected
- Imax [6]: 99%
- IC50 [21]: 76.4 µM
- IC50 [8]: 11.5 µM
- Imax [10]: 94%
- Imax [22]: 100%
- Imax [23]: 99%
- Imax [24]: 91%
- Imax [25]: 96%
- IC50 [12]: 27.1 µM
- Drug metabolism [26]: Metabolite_Detected
- IC50 [14]: 0.92 µM
- IC50 [15]: 22.3 µM
- IC50 [27]: 11.6 µM
- IC50 [28]: 0.32 µM
- IC50 [17]: 0.92 µM
- IC50 [29]: 3.58 µM
- IC50 [18]: 97.4 µM
- Imax [30]: 95%
- IC50 [31]: 43.9 µM
- Imax [19]: 99%
- IC50 [32]: 8.16 µM
